In ChEMBL document CHEMBL5724801, “EUbOPEN Chemogenomics Library - Multiplex” (2024):
Where “and” joins values, the source holds several entries; their conditions need not be identical. Equal entries are not always repeated.

System: U2OS
Assay: Multiplex assay against U2OS
Type: toxicity, cell-based
Conditions: human
In short: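 Per cents of healthy-nucleus cells form the tubulin, mitochondrial-mass and membrane-permeability phenotype values. Live cells were stained at seeding with Hoechst33342, BioTracker Green Microtubule Cytoskeleton Dye, MitoTracker Red and Annexin V Alexa Fluor 680. After compound addition they were imaged on a CQ1 microscope at 37°C and 5% CO2, and CellPathfinder machine-learning gating split them into Hoechst high-intensity objects or normal cells, normal cells into healthy, pyknosed or fragmented nuclei, and pyknosed cells into mitotic or apoptotic.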

[1] = 12 h, 1 µM, compound concentration 1 uM
[2] = 12 h, 10 µM, compound concentration 10 uM
[3] = 24 h, 1 µM, compound concentration 1 uM
[4] = 24 h, 10 µM, compound concentration 10 uM
[5] = 48 h, 1 µM, compound concentration 1 uM
[6] = 48 h, 10 µM, compound concentration 10 uM

Structure (SMILES): COc1ccc2[nH]c(I)c(CCNC(C)=O)c2c1 [IODOMELATONIN]
- Population Apoptotic (%) [1]: 68% and 37%
- Population Fragmented Nuclei (%) [1]: 19% and 11%
- Population Healthy Nuclei (%) [1]: 74% and 83%
- Population Hoechst High Intensity Objects (%) [1]: 2% and 0%
- Population Membrane Permeable-Phenotype (%) [1]: 4% and 5%
- Population Mitochondria Different-Phenotype (%) [1]: 3% and 1%
- Population Mitotic Cells (%) [1]: 31% and 62%
- Population Normal (%) [1]: 97% and 99%
- Population Pyknosed Nuclei (%) [1]: 5%
- Population Tubulin-Different-Phenotype (%) [1]: 1% and 2%
- Total Cell Count [1]: 282 and 156
- Population Apoptotic (%) [2]: 77% and 80%
- Population Fragmented Nuclei (%) [2]: 25% and 41%
- Population Healthy Nuclei (%) [2]: 64% and 54%
- Population Hoechst High Intensity Objects (%) [2]: 3% and 0%
- Population Membrane Permeable-Phenotype (%) [2]: 2% and 10%
- Population Mitochondria Different-Phenotype (%) [2]: 1% and 6%
- Population Mitotic Cells (%) [2]: 22% and 20%
- Population Normal (%) [2]: 96% and 99%
- Population Pyknosed Nuclei (%) [2]: 9% and 3%
- Population Tubulin-Different-Phenotype (%) [2]: 1% and 2%
- Total Cell Count [2]: 231 and 134
- Population Apoptotic (%) [3]: 86% and 80%
- Population Fragmented Nuclei (%) [3]: 16% and 15%
- Population Healthy Nuclei (%) [3]: 75% and 78%
- Population Hoechst High Intensity Objects (%) [3]: 1%
- Population Membrane Permeable-Phenotype (%) [3]: 3% and 8%
- Population Mitochondria Different-Phenotype (%) [3]: 1% and 0%
- Population Mitotic Cells (%) [3]: 13% and 20%
- Population Normal (%) [3]: 98%
- Population Pyknosed Nuclei (%) [3]: 8% and 5%
- Population Tubulin-Different-Phenotype (%) [3]: 2%
- Total Cell Count [3]: 354 and 179
- Population Apoptotic (%) [4]: 95% and 88%
- Population Fragmented Nuclei (%) [4]: 25% and 34%
- Population Healthy Nuclei (%) [4]: 66% and 59%
- Population Hoechst High Intensity Objects (%) [4]: 1%
- Population Membrane Permeable-Phenotype (%) [4]: 4% and 7%
- Population Mitochondria Different-Phenotype (%) [4]: 1% and 5%
- Population Mitotic Cells (%) [4]: 4% and 11%
- Population Normal (%) [4]: 98%
- Population Pyknosed Nuclei (%) [4]: 8% and 5%
- Population Tubulin-Different-Phenotype (%) [4]: 1% and 2%
- Total Cell Count [4]: 273 and 153
- Population Apoptotic (%) [5]: 92% and 86%
- Population Fragmented Nuclei (%) [5]: 12% and 13%
- Population Healthy Nuclei (%) [5]: 79% and 81%
- Population Hoechst High Intensity Objects (%) [5]: 1%
- Population Membrane Permeable-Phenotype (%) [5]: 5% and 4%
- Population Mitochondria Different-Phenotype (%) [5]: 2%
- Population Mitotic Cells (%) [5]: 7% and 13%
- Population Normal (%) [5]: 98%
- Population Pyknosed Nuclei (%) [5]: 7% and 5%
- Population Tubulin-Different-Phenotype (%) [5]: 3%
- Total Cell Count [5]: 509 and 284
- Population Apoptotic (%) [6]: 97% and 100%
- Population Fragmented Nuclei (%) [6]: 21% and 29%
- Population Healthy Nuclei (%) [6]: 68% and 65%
- Population Hoechst High Intensity Objects (%) [6]: 2% and 0%
- Population Membrane Permeable-Phenotype (%) [6]: 5% and 7%
- Population Mitochondria Different-Phenotype (%) [6]: 0% and 5%
- Population Mitotic Cells (%) [6]: 2% and 0%
- Population Normal (%) [6]: 97% and 99%
- Population Pyknosed Nuclei (%) [6]: 9% and 5%
- Population Tubulin-Different-Phenotype (%) [6]: 2% and 4%
- Total Cell Count [6]: 373 and 209

Structure (SMILES): COC[C@@H](CC(C)C)NC1=N/C(=C\c2ccc3ncsc3c2)C(=O)N1C
- Population Apoptotic (%) [1]: 55.88% and 33.33%
- Population Fragmented Nuclei (%) [1]: 15.5% and 15.08%
- Population Healthy Nuclei (%) [1]: 77.48% and 78.21%
- Population Hoechst High Intensity Objects (%) [1]: 0.41% and 0%
- Population Membrane Permeable-Phenotype (%) [1]: 0.8% and 2.14%
- Population Mitochondria Different-Phenotype (%) [1]: 0.27% and 9.29%
- Population Mitotic Cells (%) [1]: 44.12% and 66.67%
- Population Normal (%) [1]: 99.59% and 100%
- Population Pyknosed Nuclei (%) [1]: 7.02% and 6.7%
- Population Tubulin-Different-Phenotype (%) [1]: 1.33% and 0%
- Total Cell Count [1]: 486 and 179
- Population Apoptotic (%) [2]: 25% and 29.63%
- Population Fragmented Nuclei (%) [2]: 47.65% and 84.45%
- Population Hoechst High Intensity Objects (%) [2]: 29.32% and 10.96%
- Population Membrane Permeable-Phenotype (%) [2]: 4.62% and 2.68%
- Population Mitotic Cells (%) [2]: 75% and 70.37%
- Population Normal (%) [2]: 70.68% and 89.04%
- Population Pyknosed Nuclei (%) [2]: 3.24% and 3.02%
- Population Tubulin-Different-Phenotype (%) [2]: 20.13% and 12.5%
- Total Cell Count [2]: 873 and 1004
- Population Apoptotic (%) [3]: 67.39% and 47.62%
- Population Fragmented Nuclei (%) [3]: 12.71% and 10%
- Population Healthy Nuclei (%) [3]: 79.7% and 80.87%
- Population Hoechst High Intensity Objects (%) [3]: 0%
- Population Membrane Permeable-Phenotype (%) [3]: 0.41% and 0%
- Population Mitochondria Different-Phenotype (%) [3]: 0.41% and 6.45%
- Population Mitotic Cells (%) [3]: 32.61% and 52.38%
- Population Normal (%) [3]: 100%
- Population Pyknosed Nuclei (%) [3]: 7.59% and 9.13%
- Population Tubulin-Different-Phenotype (%) [3]: 0.83% and 0%
- Total Cell Count [3]: 606 and 230
- Population Fragmented Nuclei (%) [4]: 53.16% and 86.53%
- Population Hoechst High Intensity Objects (%) [4]: 30.44% and 12.75%
- Population Membrane Permeable-Phenotype (%) [4]: 2.98% and 2.22%
- Population Mitotic Cells (%) [4]: 91.67% and 75%
- Population Normal (%) [4]: 69.56% and 87.25%
- Population Pyknosed Nuclei (%) [4]: 4.34% and 3.2%
- Population Tubulin-Different-Phenotype (%) [4]: 20% and 8.89%
- Total Cell Count [4]: 795 and 1004
- Population Apoptotic (%) [5]: 48.44% and 55.56%
- Population Fragmented Nuclei (%) [5]: 12.46% and 10.34%
- Population Healthy Nuclei (%) [5]: 81.16% and 82.49%
- Population Hoechst High Intensity Objects (%) [5]: 0.69% and 0.79%
- Population Membrane Permeable-Phenotype (%) [5]: 1.6% and 0.64%
- Population Mitochondria Different-Phenotype (%) [5]: 0% and 3.54%
- Population Mitotic Cells (%) [5]: 51.56% and 44.44%
- Population Normal (%) [5]: 99.31% and 99.21%
- Population Pyknosed Nuclei (%) [5]: 6.38% and 7.16%
- Population Tubulin-Different-Phenotype (%) [5]: 0.86% and 0%
- Total Cell Count [5]: 1010 and 380
- Population Apoptotic (%) [6]: 42.86% and 52.83%
- Population Fragmented Nuclei (%) [6]: 86.99% and 92.61%
- Population Healthy Nuclei (%) [6]: 3.8% and 2.78%
- Population Hoechst High Intensity Objects (%) [6]: 32.94% and 15.32%
- Population Membrane Permeable-Phenotype (%) [6]: 3.85% and 3.12%
- Population Mitochondria Different-Phenotype (%) [6]: 0% and 3.12%
- Population Mitotic Cells (%) [6]: 57.14% and 47.17%
- Population Normal (%) [6]: 67.06% and 84.68%
- Population Pyknosed Nuclei (%) [6]: 9.21% and 4.61%
- Population Tubulin-Different-Phenotype (%) [6]: 3.85% and 6.25%
- Total Cell Count [6]: 1020 and 1358
